The values below come from article PMC9535606 (Journal of Alzheimer's Disease Reports, 2022).

In data set [1] the test system is rat primary cortical neurons. The data set is described as follows: Aβ25-35-induced cytotoxicity, cell survival with or without MK-801. The data set is classed as cell-based. The conditions noted are these: for cell survival rate: 10 μM Aβ25-35 for 2 days, then 1 mM for 4 days; for protective effect against Aβ25-35 in the presence vs absence of MK-801: MK-801 10 μM, SB 1 mM, LiBen 0.5 and 1 mM.

Data set [2] concerns primary rat cortical neurons. The experiment in a line: 3-NP-induced cellular ROS, CellROX fluorescence. The data set is classed as cell-based. The conditions noted are these: for ROS level compared with 3-NP-vehicle-treated group: 0.5 mM for 24 h prior to 2.5 mM 3-NP, LiCl p < 0.001, SB p < 0.01, LiBen p < 0.0001. The method in brief: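 Primary cortical cultures came from E18 Sprague-Dawley rat cortex and were used at DIV 7–9 (neuron-enriched). Cultures were pretreated with test compound (0, 0.5, 1 or 3 mM) for 24 h, then exposed to 2.5 mM 3-NP for another 24 h. CellROX Green reagent was added, cells were washed with PBS, and ROS were quantified as fluorescence (Ex 485/Em 520 nm), with confocal imaging.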

The subject of data set [3] is primary rat cortical neurons. The experiment in a line: 3-NP-induced neurotoxicity, cell survival by counting Hoechst-stained nuclei. Format: cell-based. The settings on record: for Cell Survival (%): 0.5 mM for 24 h prior to 2.5 mM 3-NP for 24 h, Hoechst, % of control; for viability of cultured cortical neurons exposed to 3-NP: then 2.5 mM 3-NP 24 h. The gist of the method: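 E18 Sprague-Dawley rat cortical neurons (DIV 7–9) were pretreated with test compound for 24 h, then given 2.5 mM 3-NP for 24 h. Cells were fixed in 4% paraformaldehyde and stained with Hoechst 33342 (1:1000 in PBS, 5–15 min). Nuclei with normal morphology were counted. Survival (%) = mean surviving cells ÷ concurrent control × 100%.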

The test system of data set [4] is rat primary cortical neurons. The experiment in a line: Mitochondrial respiration, Seahorse XF Cell Mito Stress Test. The conditions noted are these: 3 mM. The data set is classed as cell-based. The method in brief:
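Rat primary cortical neurons on XF96 plates were pretreated with test compound (3 mM) for 24 h. They were then moved to XF assay medium for 1 h at 37 °C without CO2. Oxygen consumption rate was recorded on an XF96 analyser with serial oligomycin, FCCP and rotenone/antimycin A injections. Basal respiration, ATP production, proton leak and spare capacity were derived; mean ± SD, N=3.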

The conditions of data set [5]: US FDA and JECFA of WHO; cited from earlier work.
Data set [6] has as its system rat primary cortical neurons. The data set is described as follows: Neurogenesis, BrdU/NeuN immunostaining after Aβ25-35. Format: cell-based. The conditions noted are these: p < 0.0001. The gist of the method:
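Aβ25-35 was pre-aggregated at 37 °C for 24 h and applied to E18 rat cortical cultures on coverslips for 2 days. Medium was then replaced with BrdU labelling solution plus test compound for 4 days at 37 °C. Cells were fixed in PFA, blocked in 2% BSA, permeabilised with 0.03% Triton X-100 and treated with 2 N HCl. They were stained for BrdU (1:250), NeuN (1:300) and Hoechst. Triple-positive cells were expressed as % of untreated control; mean ± SD, N=3, one-way ANOVA with Student-Newman-Keuls.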

Data set [7] concerns APP/PS1 mice. The experiment in a line: Prepulse inhibition, sensorimotor gating. Format: in vivo, mouse. The gist of the method:
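In APP/PS1 mice and WT littermates, test compound in 0.9% saline was given i.p. once daily from 5 months of age. The dose was 256 mg/kg/day for 5 months, then lowered to 200 mg/kg/day. Saline-vehicle groups served as controls. Behavioural testing took place at 5 (pre-dose), 7, 10 and 13 months of age.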

The test system of data set [8] is APP/PS1 mice. The data set is described as follows: Amyloid plaque number in brain, Congo red staining. Format: in vivo, mouse. The conditions noted are these: APP/PS1 mice at 16 months of age, AD/LiBen vs AD/Veh; p < 0.05.
A short description of data set [9]: Pharmacokinetics of lithium in rat plasma after single oral dose. The settings on record: same molarity. Format: in vivo. The gist of the method: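 Male Sprague-Dawley rats (240–260 g, n=6/group) were fasted overnight and given a single gavage dose in PBS. Doses were test compound 255.3 mg/kg or sodium benzoate 287.9 mg/kg plus Li2CO3 74.2 mg/kg (equimolar). Jugular blood was drawn from 0 to 24 h into heparinised tubes, and plasma was separated at 2500×g for 15 min at 4 °C. Plasma was digested overnight in 2–5% nitric acid, filtered, and lithium measured by ICP-MS; concentration-time plots were used; mean ± SD.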

Data set [10] has as its system rat primary cortical neuronal culture. The experiment in a line: Oxygen glucose deprivation. Format: cell-based. The method in brief: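 For OGD, rat cortical cultures were rinsed into glucose- and pyruvate-free Neurobasal-A and held 1 h at 37 °C/5% CO2. They were then kept under 95% N2/5% CO2 (about 1.0% O2) for 4 h. Test compound was present either for the whole 53 h (0–5 mM) or only for 48 h post-OGD (0–3 mM). Viability was measured by MTT as % of the normoxic untreated control.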

For another data set, the system named is WT mice. The experiment in a line: Chronic administration safety observations in WT mice. Format: in vivo, mouse. The method in brief: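 Wild-type littermates dosed i.p. once daily from 5 months of age for 8 months with test compound in 0.9% saline (n = 27) or saline vehicle (n = 23). Dose 256 mg/kg/day for 5 months, then 200 mg/kg/day. Barnes maze at 5, 7, 10 and 13 months, scored as probe-trial target-quadrant time over total exploring time. Body weight and survival followed to 16 months.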

Setting [11] is: 24 h, compared with SB or LiCl treatment.

SMILES strings stand for the structures.

On to `[Cl-].[Li+]` [LiCl, lithium chloride, reference compound], for which the cell survival rate in data set [1] is on record as 74.0%. The “ROS level compared with 3-NP-vehicle-treated group” value in data set [2] is “significant decreases”. Besides, the “Cell Survival (%)” value in [3] is recorded as 61.5%. For the same compound, the spare respiratory capacity entry in data set [4] (24 h pre-treatment) is on record as “less effective than LiBen”.

Turning to `O=C(O)CC[N+](=O)[O-]` [3-NP, 3-nitropropionic acid, reference compound], the “ROS level (fluorescent intensity) increase compared to control” value in [2] (3-NP 2.5 mM, 24 h, p < 0.05) is 57.5%. Besides, in data set [3] (3-NP 2.5 mM alone), the neuronal cell death is reported as about 50%.

`O=C([O-])c1ccccc1.[Na+]` [SB, Sodium benzoate]: in data set [1], the cell survival rate came to 70.7% and the “protective effect against Aβ25-35 in the presence vs absence of MK-801” value is on record as “blocked by MK-801”. In addition, the “ROS level compared with 3-NP-vehicle-treated group” value in data set [2] is given as “significant decreases”. In addition, in data set [3], the “Cell Survival (%)” value turned out to be 67.1%. Moreover, the “acceptable daily intake level” value in [5] is 5 mg/kg body weight. In addition, in data set [4] (24 h pre-treatment), the spare respiratory capacity entry is on record as “less effective than LiBen”.

As for `O=C([O-])c1ccccc1.[Li+]` [LiBen, lithium benzoate], the “neurogenesis (BrdU+/NeuN+ cells) vs corresponding control” value in data set [6] (Aβ25-35 exposure, then 0.5 mM for 4 days) is “significantly improve neurogenesis”. Further, the “neurogenesis (BrdU+/NeuN+ cells) vs corresponding control” value in data set [6] (No Aβ25-35 exposure, 0.5 mM for 4 days) is recorded as “significantly improve neurogenesis”. In addition, in the data set with APP/PS1 mice [7] (APP/PS1 mice at 13 months of age), the “improvement of PPI deficit” value was “reached significant level”. Also, the “prepulse inhibition (PPI)” value in the data set with APP/PS1 mice [7] (APP/PS1 mice, i.p. once daily from 5 months of age, tested at 7, 10, 13 months) is “normal PPI at all time points”. Besides, in data set [1], the cell survival rate is 85.1% and the “protective effect against Aβ25-35 in the presence vs absence of MK-801” value is given as “no differences were observed”. In data set [2], the “ROS level compared with 3-NP-vehicle-treated group” value is reported as “much more significant”. Further, in the data set on APP/PS1 mice [8], the “decrease in number of plaques in cortex” value is on record as 21.8% and the “decrease in number of plaques in hippocampus” value is on record as 27.8%. The “Cell Survival (%)” value in [3] was determined as 79.0%. For the same compound, the “viability of cultured cortical neurons exposed to 3-NP” value in data set [3] (LiBen 1 mM 24 h, p < 0.005 vs 3-NP alone) is “significantly increase”. For the same compound, the “viability of cultured cortical neurons exposed to 3-NP” value in data set [3] (LiBen 3 mM 24 h, p < 0.001 vs 3-NP alone) is on record as “significantly increase”. In addition, the “viability of cultured cortical neurons in the absence of 3-NP” value in data set [3] (LiBen 1 or 3 mM, no 3-NP) is recorded as “the difference was not revealed”. Also, in data set [9], the “AUC of lithium compared with the SB + Li2CO3 mixture group” value is listed as “also higher” and the “Cmax of lithium compared with the SB + Li2CO3 mixture group” value is reported as “significantly higher”. Also, the “OGD-induced cell death / cell viability” value in data set [10] (3 mM LiBen present for 53 hrs of the whole culture period) was “significantly recovered and comparable to the normoxia group”. Further, in [10] (5 mM LiBen, 53 hrs), the “cell survival in normoxia group” value was “also reduced” and the “neuroprotective property under OGD” value is given as “vanished”. For the same compound, in data set [10] (LiBen 0.3 to 3 mM added for 48 hrs post-OGD, vs 0 mM group), the OGD-induced cell death entry is “significantly alleviates OGD-induced cell death”. Moreover, the “body weight change during the experimental period” value with WT mice (WT mice, chronic administration) is reported as “without significant body weight change”. The survival entry in the data set on WT mice (WT mice, chronic administration, termination time point of the experiment) is listed as “at least 16 months”. For the same compound, the “toxicity of chronic use” value in the data set on WT mice (within the tested dose range (256, later 200 mg/kg/day i.p.)) is listed as “did not display any toxicity”. In data set [4] (setting [11]), the ATP production entry was “more reduction” and the proton leak result is on record as “more reduction”. The spare respiratory capacity entry in [4] (24 h pre-treatment) is “increasing tendency”. Further, the “basal oxygen consumption rate” value in data set [4] (24 h pre-treatment, did not reach the significant level) is given as “reduced more basal oxygen consumption rate than the other treatment groups”.
